Legend:
[1] = tested on: endogenous H3K14ac / histone H3 in HEK293 cells; type: cell-based; conditions: anti-Flag IP, anti-H3K14ac immunoblot
Procedure, shortened: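 HEK293 cells were seeded at 300,000 per 6 cm dish and lipofection-transfected with Flag-tagged MORF N-terminal constructs (aa 1–352, or aa 1–215 lacking PHD1/2). After about 48 h, cells were lysed in buffer with 150 mM KCl and immunoprecipitated on anti-Flag M2 agarose. Beads were washed extensively and eluted in 50 mM phosphoric acid. Blots were probed with anti-Flag, anti-H3K14ac and anti-H3. Where indicated, TSA (3 μM) was added to the medium 6 h before harvest.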

HEK293 cells = experiment: Live green fluorescence microscopy of GFP-MORF constructs; type: cell-based; conditions: 18 h post-transfection

Molecule | Co-immunoprecipitation of endogenous H3K14ac [1] | Subcellular localization of GFP-MORF construct (HEK293 cells)
N-MORF: entire N-terminal region of MORF (amino acids 1–352), Flag-tag fusion (protein, left off: Flag, end not stated, kept) MVKLANPLYTEWILEAIQKIKKQKQRPSEERICHAVSTSHGLDKKTVSEQLELSVQDGSVLKVTNKGLASYKDPDNPGRFSSVKPGTFPKSAKGSRGSCNDLRNVDWNKLLRRAIEGLEEPNGSSLKNIEKYLRSQSDLTSTTNNPAFQQRLRLGAKRAVNNGRLLKDGPQYRVNYGSLDGKGAPQYPSAFPSSLPPVSLLPHEKDQPRADPIPICSFCLGTKESNREKKPEELLSCADCGSSGHPSCLKFCPELTTNVKALRWQCIECKTCSACRVQGRNADNMLFCDSCDRGFHMECCDPPLSRMPKGMWICQVCRPKKKGRKLLHEKAAQIKRRYAKPIGRPKNKLKQR | co-immunoprecipitated endogenous H3K14ac | –
GFP-N-MORF: GFP-tagged N-MORF (amino acids 1–352) (protein, UniProt Q8WYB5 1-352, looked up, fragment, GFP tag) MVKLANPLYTEWILEAIQKIKKQKQRPSEERICHAVSTSHGLDKKTVSEQLELSVQDGSVLKVTNKGLASYKDPDNPGRFSSVKPGTFPKSAKGSRGSCNDLRNVDWNKLLRRAIEGLEEPNGSSLKNIEKYLRSQSDLTSTTNNPAFQQRLRLGAKRAVNNGRLLKDGPQYRVNYGSLDGKGAPQYPSAFPSSLPPVSLLPHEKDQPRADPIPICSFCLGTKESNREKKPEELLSCADCGSSGHPSCLKFCPELTTNVKALRWQCIECKTCSACRVQGRNADNMLFCDSCDRGFHMECCDPPLSRMPKGMWICQVCRPKKKGRKLLHEKAAQIKRRYAKPIGRPKNKLKQR | – | clearly associated with chromatin forming nuclear speckles
N-MORFΔPHD1/2: N-MORF (amino acids 1–215) in which the PHD1/2 fingers are deleted, Flag-tag fusion (protein, left off: Flag, end not stated, kept) MVKLANPLYTEWILEAIQKIKKQKQRPSEERICHAVSTSHGLDKKTVSEQLELSVQDGSVLKVTNKGLASYKDPDNPGRFSSVKPGTFPKSAKGSRGSCNDLRNVDWNKLLRRAIEGLEEPNGSSLKNIEKYLRSQSDLTSTTNNPAFQQRLRLGAKRAVNNGRLLKDGPQYRVNYGSLDGKGAPQYPSAFPSSLPPVSLLPHEKDQPRADPIPI | unable to pull down acetylated histone H3 | –
GFP-N-MORFΔPHD1/2: GFP-tagged N-MORFΔPHD1/2 (amino acids 1–215) (protein, UniProt Q8WYB5 1-215, looked up, fragment, GFP tag) MVKLANPLYTEWILEAIQKIKKQKQRPSEERICHAVSTSHGLDKKTVSEQLELSVQDGSVLKVTNKGLASYKDPDNPGRFSSVKPGTFPKSAKGSRGSCNDLRNVDWNKLLRRAIEGLEEPNGSSLKNIEKYLRSQSDLTSTTNNPAFQQRLRLGAKRAVNNGRLLKDGPQYRVNYGSLDGKGAPQYPSAFPSSLPPVSLLPHEKDQPRADPIPI | – | evenly dispersed in the nucleus

— PMC3502708 (Journal of molecular biology, 2012)
